In article PMC4304654 (Bioorganic & medicinal chemistry, 2012):
≈ marks a conversion by molar mass, not a printed value. Where two headings read alike, the source gives them in different places. Blank lines part the entries; values can stand above or below the compound they belong to.

Tests used:
[1] = biological target: T1, K18 tau fragment (amino acids 244–369) bearing the P301L mutation (K18PL) (Homo sapiens, UniProt P10636, P618L); assay: Heparin-induced K18PL tau fibrillization, thioflavin-T; format: biochemical
T1 sequence (P10636 561-686 P618L): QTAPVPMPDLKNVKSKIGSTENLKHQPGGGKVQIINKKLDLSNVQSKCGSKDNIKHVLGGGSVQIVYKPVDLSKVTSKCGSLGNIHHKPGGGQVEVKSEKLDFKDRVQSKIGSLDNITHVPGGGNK
Outline: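 Heparin-induced fibrillization of the P301L K18 tau fragment (residues 244–369) in sodium acetate buffer, with test compound at a range of concentrations, each in triplicate. Read-out is thioflavin-T fluorescence of cross-beta fibrils. IC50 comes from a sigmoidal fit of the concentration-response, from one curve fit or the mean of 2 or more separate analyses. Maximal % inhibition is also reported.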

[2] = Aqueous solubility in the sodium acetate buffer of the fibrillization assay; format: physicochemical
[3] = Brain and plasma levels 1 h after i.p. administration of 5 mg/kg; format: in vivo, B6C3F1 mice; conditions: mice
Outline: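 Mice got a single i.p. 5 mg/kg dose of test compound and were sacrificed 1 h later. Perfused brain hemispheres were sonicated in 10 mM ammonium acetate, pH 5.7 (50% w/v). Plasma came from EDTA-treated blood spun 10 min at 4500g, 4 °C. Samples were acetonitrile-precipitated and spun at 15000g. Supernatants went to LC-MS/MS (MRM, C18, 35 °C) and were quantified against matrix-matched linear standard curves.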

[4] = cited from earlier work; for Solubility in assay buffer, upper solubility limit: sodium acetate fibrillization assay buffer, previously reported data ref 7
[5] = biological target: T1, K18 tau fragment (amino acids 244–369) bearing the P301L mutation (K18PL); conditions: 50 μM compound concentration; previously reported data ref 7; cited from earlier work
[6] = Unbound fraction in plasma by rapid equilibrium dialysis; format: in vitro ADME; conditions: mouse, pH 7.4
[7] = Full PK evaluation and oral bioavailability of 43; format: in vivo, B6C3F1 mice; conditions: mice, 5 mg/kg i.p., 0.5–16 h post-dosing
mice [8] = conditions: mouse, in vivo, 100 mg/kg
mice [9] = conditions: mouse, in vivo, 50 mg/kg/day
in vivo = conditions: female, mouse, 50 mg/kg/day, Calculated free compound level in brain, mice, 3 days of dosing via drinking water at 50 mg/kg/day
[10] = cited from earlier work
[11] = mice, 1 h after 5 mg/kg i.p.; previously reported data ref 7; cited from earlier work
[12] = mouse plasma; previously reported data ref 7; cited from earlier work
[13] = mice, 3 days of dosing via drinking water at 50 mg/kg/day

SMILES: Nc1scc2c(C(=O)O)nn(-c3ccc(Cl)cc3)c(=O)c12 [Compound 37, 5-Amino-3-(4-chlorophenyl)-4-oxo-3,4-dihydrothieno[3,4-d]pyridazine-1-carboxylic acid]
- Solubility in assay buffer, upper solubility limit [4]: >200 µM
- K18PL centrifugation assay % Soluble [5]: 74%

SMILES: Cc1n[nH]c(=O)c2c(N)scc12 [Compound 55, 7-Amino-4-methylthieno[3,4-d]pyridazin-1(2H)-one]
- Plasma levels 1 h after dosing ([3]; 5 mg/kg i.p.): low plasma levels
- Brain level ([3]; 1 h after 5 mg/kg i.p.): BLD ^d
- Plasma level ([3]; 1 h after 5 mg/kg i.p.): BLD ^d
- Inhibition in the K18PL fibrillization assay [1]: near full inhibition
- solubility [2]: > 200 µM

SMILES: Cc1nn(Cc2ccccc2)c(=O)c2c(N)scc12 [Compound 62, 7-Amino-2-benzyl-4-methylthieno[3,4-d]pyridazin-1(2H)-one]
- fraction unbound at 5 h, 1 μM [6]: 0.04 ± 0.01
- solubility [2]: 80 µM (≈ 21.7 µg/mL)

SMILES: Cc1nn(C)c(=O)c2c(N)scc12 [Compound 56, 7-Amino-2,4-dimethylthieno[3,4-d]pyridazin-1(2H)-one]
- Brain level ([3]; 1 h after 5 mg/kg i.p.): BLD ^d
- Inhibition in the K18PL fibrillization assay [1]: near full inhibition
- solubility [2]: > 200 µM

SMILES: O=C(O)c1nn(-c2ccc(F)cc2)c(=O)c2c1CSC2=O [Compound 70, 3-(4-Fluorophenyl)-4,5-dioxo-3,4,5,7-tetrahydrothieno[3,4-d]pyridazine-1-carboxylic acid]
- Inhibition in the K18PL fibrillization assay [1]: near full inhibition
- solubility [2]: > 200 µM

SMILES: Nc1scc2c(C(=O)NC3CC3)nn(-c3ccc(F)cc3)c(=O)c12 [Compound 43, 5-Amino-N-cyclopropyl-3-(4-fluorophenyl)-4-oxo-3,4-dihydrothieno[3,4-d]pyridazine-1-carboxamide]
- Calculated free compound level in brain [13]: 6 nM
- Total brain levels [13]: ~ 140 nM
- Plasma and brain levels after 30 days versus 3 days in drinking water (mouse, in vivo, 50 mg/kg/day): comparable
- Brain exposure [7]: good brain exposure
- Signs of toxicity after a single oral administration (mice [8]): only mild and transient lethargy
- solubility [2]: > 200 µM
- Adverse events (mice [9]): no visible adverse events
- Amount of water consumed (mice [9]): normal
- Blood cell counts (mice [9]): no alterations in any blood cell counts
- Tolerability (mice [9]; po): well-tolerated with no notable side-effects
- concentration at 3 days (in vivo): 6 ± 0.4 nM

SMILES: CCOC(=O)c1nn(-c2ccc(Cl)cc2)c(=O)c2c(N)scc12 [Compound 29, Ethyl 5-amino-3-(4-chlorophenyl)-4-oxo-3,4-dihydrothieno-[3,4-d]pyridazine-1-carboxylate]
- Solubility in assay buffer, upper solubility limit [4]: 13 µM (≈ 4.55 µg/mL)
- K18PL centrifugation assay % Soluble [5]: 47%

SMILES: Nc1scc2c(C(=O)NC3CC3)nn(-c3ccc(Cl)cc3)c(=O)c12 [Compound 1, 5-Amino-3-(4-chlorophenyl)-N-cyclopropyl-4-oxo-3,4-dihydrothieno[3,4-d]pyridazine-1-carboxamide]
- Solubility in assay buffer, upper solubility limit [4]: 32 µM (≈ 11.5 µg/mL)
- Water solubility ([4]; text of introduction): ~ 30 μM
- K18PL centrifugation assay % Soluble [5]: 69%
- Bound in brain homogenates ([10]; equilibrium dialysis): ~ 99%
- Fu (%) brain, fraction unbound ([10]; mouse brain homogenate, previously reported data ref 7): 1.1 ± 0.6%
- B/P (fu), ratio of free drug in brain and plasma [11]: 0.92 ±0.16
- B/P (total), brain-to-plasma ratio [11]: 1.61 ± 0.28
- Brain level [11]: 1300 ± 110 ng/g
- Plasma level [11]: 0.82 ± 0.15 µg/mL
- Fu (%) plasma, fraction unbound [12]: 1.9 ± 0.2%

SMILES: Nc1scc2c(C(=O)NCC(F)(F)F)nn(-c3ccc(F)cc3)c(=O)c12 [Compound 44, 5-Amino-3-(4-fluorophenyl)-4-oxo-N-(2,2,2-trifluoroethyl)-3,4-dihydrothieno[3,4-d]pyridazine-1-carboxamide]
- B/P (total), brain-to-plasma ratio ([3]; 1 h after 5 mg/kg i.p.): unity
- fraction unbound at 5 h, 1 μM [6]: 0.022 ± 0.002
- solubility [2]: > 200 µM

Now from value to compound:

- Inhibition in the K18PL fibrillization assay [1]: near full inhibition
- solubility [2]: 12.8 µM (≈ 5.49 µg/mL)
SMILES: CCOC(=O)c1nn(-c2ccc(Cl)cc2)c(=O)c2c(N)sc(Br)c12 [Compound 68, Ethyl 5-amino-7-bromo-3-(4-chlorophenyl)-4-oxo-3,4-dihydrothieno[3,4-d]pyridazine-1-carboxylate]

- Brain penetration ([3]; 1 h after 5 mg/kg i.p.): not brain-penetrant
- Inhibition in the K18PL fibrillization assay [1]: near full inhibition
SMILES: CC(C)NC(=O)c1nn(-c2ccc(Cl)cc2)c(=O)c2c1CSC2=O [Compound 72, 3-(4-Chlorophenyl)-N-isopropyl-4,5-dioxo-3,4,5,7-tetrahydrothieno[3,4-d]pyridazine-1-carboxamide]

- Inhibition in the K18PL fibrillization assay [1]: near full inhibition
- solubility [2]: 32 µM (≈ 12.3 µg/mL)
SMILES: CCOC(=O)c1nn(-c2ccc(Cl)cc2)c(=O)c2c(N)sc(Cl)c12 [Compound 67, Ethyl 5-amino-7-chloro-3-(4-chlorophenyl)-4-oxo-3,4-dihydrothieno[3,4-d]pyridazine-1-carboxylate]

- B/P (total), brain-to-plasma ratio ([3]; 1 h after 5 mg/kg i.p.): unity
- fraction unbound at 5 h, 1 μM [6]: 0.057 ± 0.005
- solubility [2]: > 200 µM
SMILES: CC(C)NC(=O)c1nn(-c2ccc(F)cc2)c(=O)c2c(N)scc12 [Compound 42, 5-Amino-3-(4-fluorophenyl)-N-isopropyl-4-oxo-3,4-dihydrothieno[3,4-d]pyridazine-1-carboxamide]
